Rows were chosen to be rich in hits. Some 2.3% of all compounds tested hit in one or more screens of this group.
CAL PDZ FP-1: blocks peptide binding to the human CAL PDZ domain; inhibition, % at 24.9 µM; purified CAL PDZ, TMR-peptide fluorescence polarization, 1 h; 300,000 tested, 0.92% active; AID 602252;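 active means mean inhibition of at least 30% with at least half of replicates also reaching 30%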;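 further: 0% = DMSO neutral control and 100% = excess unlabeled competitor peptide PRC23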
SR-BI HDL uptake: blocks mouse SR-BI lipid uptake from DiI-HDL; inhibition, % at 12.5 µM; ldlA[mSR-BI] CHO cells, DiI-HDL uptake fluorescence, 3 h; 320,000 tested, 0.96% active;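 active means mean replicate inhibition of at least 70% and a set share of replicates each scoring 70 or more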;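 further: 0% = median of neutral control wells and 100% = median of positive control wells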
SR-BI uptake up: activators of SR-BI mediated HDL lipid uptake; activation, % at 12.5 µM; 320,000 tested, 0.096% active; CHO ldlA[mSR-BI] cells, DiI-HDL uptake fluorescence, 3 h; 100 = double the neutral-control signal; AID 504775;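 active means mean replicate activation of at least 60% and every replicate at or above 60%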;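 further: 0% = median plate neutral-control signal and 100% = twice that signal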
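Test system: SR-BI-overexpressing, LDLR-lacking CHO cells; Medium: Ham's F12 with 0.5% BSA, HEPES 25 mM, pH 7.4; Schedule: 3 h, 37 °C; Technique: bottom-read fluorescence, 550/595 nm.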
CAL PDZ FP-2: blocks peptide binding to human CAL PDZ domain. 330,000 tested, 0.02% active. Q9HD26. inhibition, % at 20 µM. purified CAL PDZ, TMR-peptide fluorescence polarization, 1 h;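 active means highest replicate inhibition of at least 40%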;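 further: plate controls were DMSO neutral control wells for no effect and unlabeled competitor peptide control wells for full effect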
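Test system: purified CerCALP PDZ construct; Compound dosing: one concentration, 20 µM compound; Also added: TMR-labelled reporter peptide T*-PRC34 bound in PDZ groove; Read-out: inhibition from polarization loss; Controls: unlabelled peptide and DMSO controls; Signal: FP readout, S and P plane fluorescence; Incubation: 1 h at RT.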
ATG4B inhibitor: ATG4B (human) cysteine protease inhibition; Q9Y4P1; 340,000 tested, 0.51% active; ATG4B cleavage of LC3-PLA2, NBD-HPC fluorescence, 1 h; inhibition, % at 8.33 µM; in the data active means inhibition above about 40%
Target sequence (Q9Y4P1 whole entry, looked up): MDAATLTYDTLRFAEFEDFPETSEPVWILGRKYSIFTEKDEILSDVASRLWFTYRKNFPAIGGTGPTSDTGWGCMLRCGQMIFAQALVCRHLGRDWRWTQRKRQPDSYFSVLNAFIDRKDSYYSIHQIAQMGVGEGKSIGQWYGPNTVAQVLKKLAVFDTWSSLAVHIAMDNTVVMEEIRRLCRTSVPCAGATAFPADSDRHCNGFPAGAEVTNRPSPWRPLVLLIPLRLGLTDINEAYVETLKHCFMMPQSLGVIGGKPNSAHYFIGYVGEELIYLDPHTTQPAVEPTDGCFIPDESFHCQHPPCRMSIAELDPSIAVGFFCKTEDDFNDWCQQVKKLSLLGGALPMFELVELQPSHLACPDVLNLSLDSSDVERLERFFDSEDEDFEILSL
ATG4B confirm: confirmation of human ATG4B inhibitors | shares compounds with ATG4B inhibitor | ATG4B protease fluorescent substrate cleavage assay | inhibition, % at 8.33 µM | 320 tested, 92% active | AID 504757; in the data active means inhibition above about 39%
PLA2 ctr: PLA2 (human) inhibition in ATG4B counter-screen; shares compounds with ATG4B inhibitor; purified PLA2, NBD-C6-HPC fluorescence, 45 min; inhibition, % at 8.33 µM; 1,600 tested, 66% active; AID 588402; in the data active means inhibition above about 50%
Target sequence (P04054 whole entry, looked up): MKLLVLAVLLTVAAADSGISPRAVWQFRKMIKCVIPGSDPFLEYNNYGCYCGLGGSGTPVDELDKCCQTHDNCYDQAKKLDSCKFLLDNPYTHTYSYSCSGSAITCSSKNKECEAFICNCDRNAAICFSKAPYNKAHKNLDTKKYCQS
* marks the source's active call; other numbers are inactive results; · = no result shown.

SMILES	CAL PDZ FP-1	SR-BI HDL uptake	SR-BI uptake up	CAL PDZ FP-2	ATG4B inhibitor	PLA2 ctr	others
Cc1nn(-c2ccccn2)c2c1C(c1ccsc1)C1=C(CCCC1=O)N2 (configuration not stated)	-3.1	-13.8	13.8	-1.1	-4.5	·
COC(=O)C1=C(C)N(Cc2cccnc2)C(=O)/C1=C\c1sccc1C	·	13.7	-13.7	-1.0	42.5*	53.7*
Cc1nc(NC(=O)CSc2cc(C)c3ccccc3n2)c(Cl)cc1Cl	-1.4	54.4	-54.4	-2.4	40.7*	13.5
COc1cc(OC)cc(C(=O)NCC2CCCN(Cc3ccc(SC)cc3)C2)c1 (configuration not stated)	·	27.2	-27.2	-0.9	-6.8	·
CC(C)(C)c1nc(SCC(=O)c2ccccc2)c2ccccc2n1	-3.4	33.7	-33.7	-2.7	50.5*	31.8	ATG4B confirm=69.7*
Fc1cccc(COc2ccccc2CNc2ccccc2)c1	-2.5	12.8	-12.8	-1.9	20.0	·
CC(=O)Nc1cccc(NC(=O)CSc2nc3c(c(=O)n(C)c(=O)n3C)n2C)c1	-4.3	-6.0	6.0	-1.6	3.2	·
Cc1ccc(S(=O)(=O)C2C(=O)N(C)C3(C)CC2c2ccccc2O3)cc1 (configuration not stated)	0.0	5.0	-5.0	-0.6	65.9*	74.4*
CCCc1cc(=O)[nH]c2nnc(SCC(=O)NC3CCCCC3)n12	-2.3	-5.4	5.4	-1.9	0.2	·
NS(=O)(=O)c1cccc(NC(=O)C(Cc2ccccc2)NC(=O)c2ccccc2)c1 (configuration not stated)	-3.5	12.1	-12.1	-1.1	2.8	·
N#C/C(=C\c1ccccc1[N+](=O)[O-])c1nc(C2CC2)cs1	-0.8	23.3	-23.3	-0.3	48.4*	62.7*
Cn1c(CC(=O)Nc2ccccc2F)nnc1SCC(=O)Nc1nncs1	-2.7	·	·	-1.7	-2.5	·
CCOc1cc(/C=C2\SC(=O)N(CC(=O)Nc3ccccc3F)C2=O)cc([N+](=O)[O-])c1O	·	0.9	-0.9	1.3	42.5*	2.6	ATG4B confirm=58.8*
C=C[C@H]1[C@H](OC2OC(CO)C(O)C(O)C2O)OC=C(C(=O)OC)[C@H]1C[C@H]1CC(=O)C[C@H](CC(=O)CCc2ccc(O)cc2)O1 (some centres not stated)	·	·	·	·	-18.9	·
O=C(CCN1C(=O)/C(=C/c2ccco2)SC1=S)Nc1ccc(O)cc1C(=O)O	-3.9	-11.8	11.8	·	42.6*	0.2
O=C1c2ccsc2SCCN1Cc1ccc(Cl)cc1	-1.8	-1.2	1.2	-0.7	20.3	·
CCc1nc(N2CCCCC2C)c2oc3ccccc3c2n1 (configuration not stated)	·	-20.4	20.4	-1.8	45.2*	56.4*
COCC(C)OC(=O)/C(C#N)=C\c1coc2ccc(C)cc2c1=O (configuration not stated)	-0.2	-12.8	12.8	-2.3	61.8*	49.0
Oc1ccc(Nc2nc(-c3ccccc3)nc3ccccc23)cc1	-2.9	22.3	-22.3	0.3	-17.1	·
Cc1ccc(/C(N)=N/OC(=O)c2cccs2)cc1	-3.1	-7.7	7.7	-1.2	8.9	·
C[C@@H]1CN([C@H](C)CO)C(=O)c2cc(NC(=O)Cc3ccccc3)ccc2O[C@H]1CN(C)Cc1ccc(Oc2ccccc2)cc1	-0.8	13.9	-13.9	0.4	55.6*	67.7*
COCCNC(=O)c1cc2c(-c3ccccc3F)nn(C)c2s1	-1.6	47.6	-47.6	-1.5	2.2	·
CCn1c(SCC(=O)Nc2ccc(OC)c(S(=O)(=O)N3CCCCC3)c2)nnc1C1CC1	-3.4	8.0	-8.0	-1.4	-10.4	·
Cc1c(C(=O)N/N=C/c2cccnc2)sc(N)c1C#N	-1.8	17.4	-17.4	-0.1	-2.6	·
O=S(=O)(c1ccc(F)cc1)c1nc(-c2ccccc2F)oc1N1CCCCC1	-2.4	19.6	-19.6	-1.8	43.5*	41.0	ATG4B confirm=65.1*
SMILES	CAL PDZ FP-1	SR-BI HDL uptake	SR-BI uptake up	CAL PDZ FP-2	ATG4B inhibitor	PLA2 ctr	others
COc1ccc(Cl)cc1NC(=O)Nc1cccc([N+](=O)[O-])c1C	1.6	78.1*	-78.1	-1.1	78.3*	85.8*
OC(c1cc(-c2cccc(Cl)c2)nc2ccccc12)C1CCCCN1 (configuration not stated)	·	37.8	-37.8	-2.4	42.5*	65.8*
Cc1cc(C)nc(Nc2nc(-c3ccccc3)cs2)n1	-3.9	39.1	-39.1	2.4	8.0	·
Cc1ccc(S(=O)(=O)N2[C@@H](c3ccc(C(C)(C)C)cc3)C(C(=O)O)=CC[C@H]2c2ccc(Cl)cc2)cc1	-2.5	5.6	-5.6	-0.5	45.7*	54.5*
Cc1ccc(Cn2c(=N)n(CC(=O)c3ccccc3)c3ccccc32)cc1	-4.7	3.3	-3.3	0.4	5.2	·
O=C(CSc1nccn1-c1ncc(C(F)(F)F)cc1Cl)c1ccc(Br)cc1	-5.3	-6.8	6.8	0.3	103.7*	9.9
O=c1nc(/C=C/c2ccccc2C(F)(F)F)cc(C(F)(F)F)[nH]1	·	-17.1	17.1	-0.4	44.7*	59.4*
CC[C@H](C)/C=C/C1=CC2=C(Cl)C(=O)[C@@]3(C)OC(=O)C(C(=O)[C@H](C)[C@@H](C)O)=C3C2=CO1	8.6	-15.0	15.0	16.6	41.6*	54.0*
CCOC(=O)C1CCN(S(=O)(=O)c2ccc3c(c2)CCN3C(=O)C2CCC2)CC1	-3.6	-12.5	12.5	-0.7	-1.8	·
O=c1oc2ccccc2cc1-c1csc(NN=C2CCCCC2)n1	7.5	·	·	-2.8	40.5*	65.9*
CSc1nc(=O)n2cc(C)ccc2n1	-2.5	-15.6	15.6	0.5	-0.3	·
CCCn1c(N)c(C(=O)COC(=O)CCNS(=O)(=O)c2ccccc2F)c(=O)[nH]c1=O	-1.7	2.7	-2.7	-2.7	-1.2	·
Cc1cc(C)cc(NC(=O)c2nnn(Cc3cc(C)ccc3C)c2N)c1	·	31.9	-31.9	1.0	57.0*	77.8*
Cc1ccccc1-c1nnc(SCc2ccccc2F)o1	1.3	6.1	-6.1	-0.8	54.2*	63.7*
Cc1ccc(NC(=S)NNC(=O)CSc2nc3ccccc3c(=O)n2-c2ccc(C)cc2)cc1	1.1	29.2	-29.2	-2.9	88.0*	92.6*

Bioassay records deposited in PubChem BioAssay by several laboratories.
